Source: ChEMBL document CHEMBL1770090, “Synthesis, antimicrobial, antioxidant, anti-hemolytic and cytotoxic evaluation of new imidazole-based heterocycles” (Eur J Med Chem, 2011)
≈ marks a conversion by molar mass, not a printed value.

Experiments:
Aspergillus niger = test: Antimicrobial activity against Aspergillus niger after 48 hrs by agar well diffusion method; assay type: functional
How it was run: (§1)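 Agar well diffusion. Inocula of 100 µL: bacteria 1 × 10^8 CFU/mL on nutrient agar, yeast 1 × 10^6 CFU/mL on Sabouraud dextrose agar, fungi 1 × 10^4 spore/mL on potato dextrose agar. 10 mm wells received 100 µL of compound at 100 mg/mL in DMSO. Bacteria incubated 24 h at 37 °C, fungi 48 h at 28 °C. Controls were DMSO, ciprofloxacin 50 µg/mL and ketoconazole 50 µg/mL. Inhibition zone diameter in mm, scored N.A. to ++++, average of triplicates.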

Staphylococcus aureus [1] = test: Antimicrobial activity against Staphylococcus aureus ATCC 29213 after 24 hrs by agar well diffusion method; assay type: functional; how it was run: as §1
Candida albicans = test: Antimicrobial activity against Candida albicans NRRL Y-477 after 48 hrs by agar well diffusion method; assay type: functional; how it was run: as §1
Escherichia coli [2] = test: Antimicrobial activity against Escherichia coli ATCC 25922 after 24 hrs by agar well diffusion method; assay type: functional; how it was run: as §1
Pseudomonas aeruginosa [3] = test: Antimicrobial activity against Pseudomonas aeruginosa ATCC 27953 after 24 hrs by two fold serial dilution technique; assay type: functional; conditions: ATCC 27953, 24 h
How it was run: (§2)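 Tested only compounds giving inhibition zones ≥ 16 mm, by two-fold serial dilution in nutrient broth. Final concentrations were […], 175, 87.5, 43.8 and 21.9 µg/mL. Each 5 mL tube received 0.1 mL inoculum of about 1 × 10^8 CFU/mL and was incubated 24 h at 37 °C. MIC was the lowest concentration with no growth.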

Bacillus subtilis [4] = test: Antimicrobial activity against Bacillus subtilis ATCC 6633 after 24 hrs by agar well diffusion method; assay type: functional; how it was run: as §1
Klebsiella pneumoniae [5] = test: Antimicrobial activity against Klebsiella pneumoniae ATCC 13883 after 24 hrs by two fold serial dilution technique; assay type: functional; conditions: ATCC 13883, 24 h; how it was run: as §2
Pseudomonas aeruginosa [6] = test: Antimicrobial activity against Pseudomonas aeruginosa ATCC 27953 after 24 hrs by agar well diffusion method; assay type: functional; how it was run: as §1
Klebsiella pneumoniae [7] = test: Antimicrobial activity against Klebsiella pneumoniae ATCC 13883 after 24 hrs by agar well diffusion method; assay type: functional; how it was run: as §1
Priestia megaterium [8] = test: Antimicrobial activity against Bacillus megaterium ATCC 9885 after 24 hrs by two fold serial dilution technique; assay type: functional; conditions: ATCC 9885, 24 h; how it was run: as §2
Staphylococcus aureus [9] = test: Antimicrobial activity against Staphylococcus aureus ATCC 29213 after 24 hrs by two fold serial dilution technique; assay type: functional; conditions: ATCC 29213, 24 h; how it was run: as §2
Escherichia coli [10] = test: Antimicrobial activity against Escherichia coli ATCC 25922 after 24 hrs by two fold serial dilution technique; assay type: functional; conditions: ATCC 25922, 24 h; how it was run: as §2
Priestia megaterium [11] = test: Antimicrobial activity against Bacillus megaterium ATCC 9885 after 24 hrs by agar well diffusion method; assay type: functional; how it was run: as §1
Bacillus subtilis [12] = test: Antimicrobial activity against Bacillus subtilis ATCC 6633 after 24 hrs by two fold serial dilution technique; assay type: functional; conditions: ATCC 6633, 24 h; how it was run: as §2
[13] = Cytotoxicity against mouse EAC cells assessed as cell viability using trypan blue staining after 2 hrs by hemocytometer analysis; assay type: functional, cell-based; conditions: Ehrlich
[14] = Antioxidant activity in rat erythrocytes assessed as inhibition of peroxyl radicals-induced hemolysis at 2 mM after 2 hrs; assay type: functional; conditions: Erythrocyte, read-out: INH
How it was run: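 Rat blood from cardiac puncture, heparinized. Erythrocytes were washed three times in 0.15 M NaCl. A 10% suspension in PBS pH 7.4 was mixed with an equal volume of 200 mM AAPH in PBS containing sample, then shaken at 37 °C for 2 h. Mixture diluted with 8 volumes of PBS and centrifuged; supernatant A540 compared with a water-lysed sample for complete hemolysis. L-ascorbic acid was the positive control. Mean ± SD.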

[15] = Antioxidant activity assessed as ABTS radical scavenging activity at 2 mM; assay type: functional
How it was run: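 ABTS (60 µM, 2 mL) was oxidized with MnO2 (25 mg/mL, 3 mL) in 0.1 M phosphate buffer pH 7, then centrifuged and filtered, with A734 adjusted to about 0.5. 50 µL of 2 mM compound in MeOH/phosphate buffer (1:1) was added. Colour loss expressed as % inhibition. L-ascorbic acid was the standard; blank and negative controls used MeOH/buffer.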

Row | SMILES | diameter of the inhibition zone (DIZ) (Aspergillus niger) | diameter of the inhibition zone (DIZ) (Staphylococcus aureus [1]) | diameter of the inhibition zone (DIZ) (Candida albicans) | diameter of the inhibition zone (DIZ) (Escherichia coli [2]) | MIC (Pseudomonas aeruginosa [3]) [µg/mL] | diameter of the inhibition zone (DIZ) (Bacillus subtilis [4]) | MIC (Klebsiella pneumoniae [5]) [µg/mL] | diameter of the inhibition zone (DIZ) (Pseudomonas aeruginosa [6]) | diameter of the inhibition zone (DIZ) (Klebsiella pneumoniae [7]) | MIC (Priestia megaterium [8]) [µg/mL] | MIC (Staphylococcus aureus [9]) [µg/mL] | MIC (Escherichia coli [10]) [µg/mL] | diameter of the inhibition zone (DIZ) (Priestia megaterium [11]) | MIC (Bacillus subtilis [12]) [µg/mL] | IC50 [13] [µg/mL] | percent hemolysis at 2000 µM [14] [%] | inhibition [15] [%]
1 | O=C(O)c1cn(C2CC2)c2cc(N3CCNCC3)c(F)cc2c1=O [CIPROFLOXACIN] | <=4 mm | 16 mm | <=4 mm | 16 mm | 10.9 (≈ 32.9 µM) | >=21 mm | 10.9 (≈ 32.9 µM) | >=21 mm | >=21 mm | 21.9 (≈ 66.1 µM) | 21.9 (≈ 66.1 µM) | 21.9 (≈ 66.1 µM) | 16 mm | 10.9 (≈ 32.9 µM) | – | – | –
2 | C/C(=N\N=C1\NC(=O)CS1)c1nc(-c2ccccc2)[nH]c1C | <=4 mm | 16 mm | <=4 mm | <=4 mm | – | 16 mm | 21.9 (≈ 69.9 µM) | <=4 mm | 16 mm | – | 43.8 (≈ 140 µM) | – | <=4 mm | 43.8 (≈ 140 µM) | – | – | –
3 | C/C(=N\NC(=O)/C(C#N)=C\c1ccc(F)cc1)c1nc(-c2ccccc2)[nH]c1C | <=4 mm | >=21 mm | <=4 mm | 16 mm | 21.9 (≈ 56.5 µM) | 16 mm | – | 16 mm | 10 mm | 21.9 (≈ 56.5 µM) | 21.9 (≈ 56.5 µM) | 21.9 (≈ 56.5 µM) | >=21 mm | 43.8 (≈ 113 µM) | 85.2 (≈ 220 µM) | 0.86 | 68.6
